Data on six compounds can be found in ChEMBL document CHEMBL1140049, “Bioisosteric replacement of the pyrazole 5-aryl moiety of N-(piperidin-1-yl)-5-(4-chlorophenyl)-1-(2,4-dichlorophenyl)-4-methyl-1H-pyrazole-3-carboxamide (SR141716A). A novel series of alkynylthiophenes as potent and selective cannabinoid-1 receptor antagonists” (J Med Chem, 2008).

The source made the active and inactive calls. The rule behind the calls is not given here.

Assay [1] deals with T1, Cannabinoid receptor 1 (Homo sapiens, UniProt P21554). As to the kind of experiment: biochemical. The class given is cell-based, HEK293.
T1 sequence (P21554 whole entry): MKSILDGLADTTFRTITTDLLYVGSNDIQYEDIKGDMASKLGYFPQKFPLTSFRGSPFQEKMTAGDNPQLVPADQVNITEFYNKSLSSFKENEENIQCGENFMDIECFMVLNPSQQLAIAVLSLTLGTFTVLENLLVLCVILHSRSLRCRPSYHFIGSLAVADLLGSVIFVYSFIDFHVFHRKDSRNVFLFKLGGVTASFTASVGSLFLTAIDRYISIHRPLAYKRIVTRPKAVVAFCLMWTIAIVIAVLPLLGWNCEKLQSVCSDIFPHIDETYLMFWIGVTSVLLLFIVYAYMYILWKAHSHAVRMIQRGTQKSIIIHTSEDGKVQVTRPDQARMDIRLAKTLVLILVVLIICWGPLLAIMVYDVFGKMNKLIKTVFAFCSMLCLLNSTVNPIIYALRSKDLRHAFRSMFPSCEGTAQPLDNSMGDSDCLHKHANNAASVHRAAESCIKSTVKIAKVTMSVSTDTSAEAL
The test system of a further assay is HEK293. The experiment in a line: Selectivity ratio of IC50 for human CB2 receptor to human CB1 receptor expressed in HEK293 cells. The class given is cell-based.
Assay [2] has as its target T1, Cannabinoid receptor 1. As to the kind of experiment: Antagonist activity at human CB1 receptor expressed in HEK293 cells assessed as effect on [35S]gammaGTP binding relative to control. The class given is cell-based.
Assay [3] deals with T1, Cannabinoid receptor 1. The experiment in a line: Displacement of [3H]SR141716A from human CB1 receptor expressed in HEK293 cells. The class given is cell-based. In general terms: Loss of bound radioactivity is the signal in a displacement assay; it reports binding, not function.
The target in the next assay is Cannabinoid receptor 2 (Homo sapiens, UniProt P34972). The experiment in a line: Displacement of [3H]CP-55940 from human CB2 receptor expressed in HEK293 cells. The class given is cell-based.
Sequence of Cannabinoid receptor 2 (P34972 whole entry): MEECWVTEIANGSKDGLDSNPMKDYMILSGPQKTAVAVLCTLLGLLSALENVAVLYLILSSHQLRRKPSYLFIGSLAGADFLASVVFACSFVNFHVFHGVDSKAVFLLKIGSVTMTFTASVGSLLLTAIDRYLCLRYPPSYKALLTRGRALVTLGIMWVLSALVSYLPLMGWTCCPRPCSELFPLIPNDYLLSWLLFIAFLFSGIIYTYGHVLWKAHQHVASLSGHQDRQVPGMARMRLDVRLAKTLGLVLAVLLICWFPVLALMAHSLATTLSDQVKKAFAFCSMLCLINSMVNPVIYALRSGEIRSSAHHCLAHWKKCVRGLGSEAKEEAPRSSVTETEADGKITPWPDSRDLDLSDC
Assay [4] concerns the target T1, Cannabinoid receptor 1. The experiment in a line: Antagonist activity at human CB1 receptor expressed in HEK293 cells assessed as inhibition of Eu-GTP binding. The class given is cell-based.
Assay [5] concerns the target T1, Cannabinoid receptor 1. The experiment in a line: Agonist activity at human CB1 receptor expressed in HEK293 cells assessed as increase in [35S]gammaGTP binding relative to control. The class given is cell-based.
The subject of assay [6] is Mus musculus. The experiment in a line: Suppression of appetite in orally dosed DIO C57BL/6 mouse model. The class given is functional, organism-based.
The test system of the next assay is Rattus norvegicus. As to the kind of experiment: Suppression of appetite in orally dosed spontaneously feeding Wistar rat model. The class given is functional, organism-based. The essentials: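 Male Wistar rats (210-270 g), singly housed on 12 h reversed light cycle over a week; single oral gavage of 3, 10 or 20 mg/kg or vehicle (20% DMSO/10% Tween-80/70% H2O) before lights off, chow supplied at 11 a.m.; food intake at 1, 2, 3, 6 h as cal per g body weight; n = 4-6.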

In assay [7] the test system is Mus musculus. As to the kind of experiment: Decrease in body weight in DIO C57BL/6 mouse model at 20 mg/kg, po qd for 21 days. The class given is functional, organism-based. Details: dose 20 mg/kg.
Assay [8] relates to Mus musculus. As to the kind of experiment: Decrease in body weight in DIO C57BL/6 mouse model at 10 mg/kg, po qd for 21 days.

In general, IC50 refers to the concentration that gives 50% inhibition. Read a low IC50 as greater potency in that assay. Usually EC50 stands for the concentration giving half of the maximal effect. In the case of `CCCC#Cc1ccc(-c2c(C)c(C(=O)NN3CCCCC3)nn2-c2ccc(Cl)cc2Cl)s1`, the results for the IC50 at Cannabinoid receptor 1 [1], at Cannabinoid receptor 1 [3] and at Cannabinoid receptor 2 were 13.9 nM, 1.2 nM and 2210 nM, respectively. In the assay on HEK293, the Ratio IC50 was 159. Also, at Cannabinoid receptor 1 [2], the outcome was Active. The EC50 on Cannabinoid receptor 1 [4] stood at 28.7 nM.
As for `CCCC#Cc1ccc(-c2c(C)c(C(=O)NN3CCCCCC3)nn2-c2ccc(Cl)cc2Cl)s1`, the IC50 at Cannabinoid receptor 1 [1] stood at 7 nM; at Cannabinoid receptor 1 [3], 1.2 nM; on Cannabinoid receptor 2, 1500 nM. Besides, the Ratio IC50 with HEK293 amounted to 214. Also, the outcome on Cannabinoid receptor 1 [2] was Active. Moreover, the EC50 at Cannabinoid receptor 1 [4] is 14.1 nM.
Regarding `Cc1c(C(=O)NN2CCCCC2)nn(-c2ccc(Cl)cc2Cl)c1-c1ccc(C#CCC(C)C)s1`, the 50% inhibitory concentration (IC50) was 2.3 nM against Cannabinoid receptor 1 [1], 1.2 nM on Cannabinoid receptor 1 [3] and 386 nM at Cannabinoid receptor 2. In addition, the Ratio IC50 in the assay with HEK293 amounted to 168. In addition, the result on Cannabinoid receptor 1 [5] was Active. Also, the 50% effective concentration (EC50) on Cannabinoid receptor 1 [4] amounted to 12.1 nM.
`CCCC#Cc1ccc(-c2c(CC)c(C(=O)NN3CCCCC3)nn2-c2ccc(Cl)cc2Cl)s1`: the IC50 at Cannabinoid receptor 1 [1] was 6.1 nM; on Cannabinoid receptor 1 [3] it was 1.2 nM; at Cannabinoid receptor 2 it was 920 nM. For the same compound, the Ratio IC50 in the assay on HEK293 is 151. Also, the Activity entry with Mus musculus [6] and in the assay with Rattus norvegicus was “Dose-dependent effect” in each case. Further, the result with Mus musculus [7] was Active. Further, the EC50 at Cannabinoid receptor 1 [4] was 13.8 nM.
Turning to `Cc1c(C(=O)NN2CCCCCC2)nn(-c2ccc(Cl)cc2Cl)c1-c1ccc(C#CCC(C)C)s1`, the IC50 at Cannabinoid receptor 1 [1] was found to be 4.9 nM; at Cannabinoid receptor 1 [3] it was 1.2 nM; on Cannabinoid receptor 2, 688 nM. The Ratio IC50 in the assay on HEK293 was 139. The result on Cannabinoid receptor 1 [5] was Active. In addition, the half-maximal effective concentration (EC50) at Cannabinoid receptor 1 [4] turned out to be 14.6 nM.
For `Cc1c(C(=O)NN2CCCCC2)nn(-c2ccc(Cl)cc2Cl)c1-c1ccc(Cl)cc1`, in the assay on Mus musculus [8], the outcome was Active.
